Measured values pooled from the literature.
Target: Protein kinase C epsilon type (PRKCE, Homo sapiens, UniProt Q02156)
Sequence (Q02156 1-737, as in one of the studies): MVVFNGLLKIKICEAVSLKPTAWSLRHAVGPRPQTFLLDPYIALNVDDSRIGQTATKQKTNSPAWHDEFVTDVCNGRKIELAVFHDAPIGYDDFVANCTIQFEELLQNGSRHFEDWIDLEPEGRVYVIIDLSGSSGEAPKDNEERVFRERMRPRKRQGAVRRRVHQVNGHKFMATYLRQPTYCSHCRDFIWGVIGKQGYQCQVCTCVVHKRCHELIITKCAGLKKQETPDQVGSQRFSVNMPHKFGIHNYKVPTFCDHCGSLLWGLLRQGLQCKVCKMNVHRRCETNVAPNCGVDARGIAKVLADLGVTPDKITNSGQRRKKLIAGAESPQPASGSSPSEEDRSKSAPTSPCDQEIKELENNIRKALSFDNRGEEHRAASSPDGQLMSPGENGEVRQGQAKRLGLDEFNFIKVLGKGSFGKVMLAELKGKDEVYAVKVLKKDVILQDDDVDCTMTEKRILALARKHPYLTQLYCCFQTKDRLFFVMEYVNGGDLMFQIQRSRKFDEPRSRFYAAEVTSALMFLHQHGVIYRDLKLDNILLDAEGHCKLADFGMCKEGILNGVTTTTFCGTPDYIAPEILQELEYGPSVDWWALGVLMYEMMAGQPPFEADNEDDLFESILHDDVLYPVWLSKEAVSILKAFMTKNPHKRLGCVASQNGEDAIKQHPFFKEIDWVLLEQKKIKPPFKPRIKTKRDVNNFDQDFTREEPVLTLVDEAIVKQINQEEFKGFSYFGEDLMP

SMILES | test | setting | endpoint | result
CCCCC(=O)Nc1ccc(-c2ccc3ncn(CCC)c(=O)c3c2)cn1 | binding, competition with immobilised ligand | 0.5 µM | remaining binding | 83%
CC#CC(=O)N1CCC[C@H]1c1nc(-c2ccc(C(=O)Nc3ccccn3)cc2)c2c(N)nccn12 | enzyme activity, inhibitor | 1 µM | inhibition | 0%
C#Cc1cnc(Nc2ccnc(CO)c2)nc1Nc1ccccc1S(C)(=O)=NC#N (stereo not drawn) | cell-free assay | 1 µM | remaining signal | 62%
N#Cc1ccc(NC(=O)Nc2ccccc2)cc1 | cell-free assay, competition with immobilised ligand | 25 µM | remaining binding | 100%
C1=C/COCc2cc(ccc2OCCN2CCCC2)Nc2nccc(n2)-c2cccc(c2)COC/1 | binding | 0.1 µM | remaining binding | 68%
C[C@H]1CC[C@H](n2c3cnccc3c3cnc(Nc4ccc5c(n4)CCN(C(=O)CO)C5)nc32)CC1 | cell-free assay | 1 µM | remaining signal | 100%
CO[C@@H]1[C@H](N(C)C(=O)c2ccccc2)C[C@H]2O[C@]1(C)n1c3ccccc3c3c4c(c5c6ccccc6n2c5c31)C(=O)NC4 | enzyme activity, inhibitor | 1 µM | inhibition | 92%
Cc1ccc(NC(=O)c2ccnc(C(F)(F)F)c2)cc1-c1cc(OCCO)nc(N2CCOCC2)c1 | binding | 1 µM | remaining binding | 75%
COc1ccc2oc(-c3ccc4nc(N)oc4c3)c/c(=N\c3ccccc3NC(=O)CCN)c2c1 | binding | 1 µM | remaining binding | 106%
